# Calls of active or inactive are those of the source. The rule behind the calls is not given here.
# Tested on: not listed separately
# Test: HPLC capacity factor (k')
# Type: ADME
# Details: not given
row,SMILES,Log k'
1,CCOC(=O)NC1=NC(c2cccc(Cl)c2)CN1C (configuration not stated),0.78
2,COC(=O)NC1=NC(c2ccccc2Cl)CN1C (configuration not stated),0.51
3,COC(=O)NC1=NC(c2ccc([S+](C)[O-])cc2)CN1C (configuration not stated),-1.03
4,CC(C)OC(=O)NC1=NC(c2ccccc2F)CN1C (configuration not stated),0.77
5,COC(=O)NC1=NC(c2ccccc2Cl)CN1 (configuration not stated),0.29
6,COC(=O)NC1=NC(c2ccccc2)CN1C (configuration not stated),0.06
7,CCOC(=O)NC1=NC(c2cccc(F)c2)CN1C (configuration not stated),0.51
8,COC(=O)NC1=NC(c2ccc(O)c(O)c2)CN1 (configuration not stated),-1.51

# Tested on: Mus musculus
# Test: Evaluated in vivo for reserpine hypothermia after oral administration in mouse. Minimum active dose was reported; Inactive
# Type: functional, organism-based
# Details: not given
# Summary of the method: (§1)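 Male HLa (ICR) BR mice, 18-24 g, in groups of eight; reserpine 5 mg/kg ip given 2 h before oral test compound as aqueous solution. Rectal temperature taken hourly; 1-4-h hypothermia assessed by analysis of variance.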
row,SMILES,ED50
1,CCOC(=O)NC1=NC(c2cccc(F)c2)CN1C (configuration not stated),inactive

# Tested on: Mus musculus
# Test: Compound was evaluated in vivo for reserpine hypothermia after oral administration in mouse. Minimum active dose was reported; Inactive
# Type: functional, organism-based
# Details: not given
# Summary of the method: as §1
row,SMILES,ED50
1,COC(=O)NC1=NC(c2ccc([S+](C)[O-])cc2)CN1C (configuration not stated),inactive

# Organism: Mus musculus
# Test: Evaluated for antagonism of reserpine induced hypothermia;I= Inactive
# Type: functional, organism-based
# Details: not given
# Summary of the method: as §1
row,SMILES,HYPO
1,COC(=O)NC1=NC(c2ccc([S+](C)[O-])cc2)CN1C (configuration not stated),inactive

# Organism: Mus musculus
# Test: Mouse behavior activity was determined; D=Depressant.
# Type: functional, organism-based
# Details: not given
# Summary of the method: (§2)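 Male Simonsen (ICR) fBR mice, 18-24 g, groups of three, given 3, 10, 30, 100, 300 or 1000 mg/kg ip as aqueous solution and observed for behavioral profile; deaths followed up to 7 days.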
row,SMILES,Mouse behavior activity
1,COC(=O)NC1=NC(c2ccccc2Cl)CN1 (configuration not stated),Depressant

# Organism: Mus musculus
# Test: Mouse behavior activity was determined; Depressant-Stimulant.
# Type: functional, organism-based
# Details: not given
# Summary of the method: as §2
row,SMILES,Mouse behavior activity
1,CC(C)OC(=O)NC1=NC(c2ccccc2F)CN1C (configuration not stated),Depressant-Stimulant

# Organism: Mus musculus
# Test: Mouse behavior activity was determined; Depressant.
# Type: functional, organism-based
# Details: not given
# Summary of the method: as §2
row,SMILES,Mouse behavior activity
1,COC(=O)NC1=NC(c2ccccc2Cl)CN1C (configuration not stated),Depressant

# Organism: Mus musculus
# Test: Mouse behavior activity was determined; Dwk=Depressant Weak
# Type: functional, organism-based
# Details: not given
# Summary of the method: as §2
row,SMILES,Mouse behavior activity
1,COC(=O)NC1=NC(c2ccc([S+](C)[O-])cc2)CN1C (configuration not stated),Depressant Weak

# Tested on: Mus musculus
# Test: Mouse behavior activity was determined; I=inactive at a dose of 50 mg/Kg
# Type: functional, organism-based
# Details: not given
row,SMILES,Mouse behavior activity
1,COC(=O)NC1=NC(c2ccc(O)c(O)c2)CN1 (configuration not stated),inactive

# Organism: Mus musculus
# Test: Mouse behavior activity was determined;D= Depressant
# Type: functional, organism-based
# Details: not given
# Summary of the method: as §2
row,SMILES,Mouse behavior activity
1,CCOC(=O)NC1=NC(c2cccc(Cl)c2)CN1C (configuration not stated),Depressant

# Organism: Mus musculus
# Test: Compound was evaluated for antagonism of reserpine induced hypothermia.
# Type: functional
# Details: not given
# Summary of the method: as §1
row,SMILES,HYPO [mg/kg]
1,CCOC(=O)NC1=NC(c2cccc(Cl)c2)CN1C (configuration not stated),<0.5
2,CCOC(=O)NC1=NC(c2cccc(F)c2)CN1C (configuration not stated),<0.5

# Tested on: not listed separately
# Test: Compound was evaluated for lethal dose in mouse in groups of ten (values in parentheses indicates 95% confidence limits)
# Type: toxicity, organism-based
# Details: in vivo
row,SMILES,LD50 [mg/kg]
1,COC(=O)NC1=NC(c2ccc(O)c(O)c2)CN1 (configuration not stated),> 1000

# Organism: Mus musculus
# Test: Compound was evaluated for maximal electroshock antagonism (MES) against mice
# Type: functional
# Details: not given
# Summary of the method: (§3)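 Male HLa (ICR) BR mice, groups of eight to ten, dosed ip (aqueous solution) 15 min before transcorneal electroshock (50 mA, 0.2 s). End point: abolition of tonic hind-limb extension; quantal ED50 by Litchfield-Wilcoxon.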
row,SMILES,ED50 [mg/kg]
1,CCOC(=O)NC1=NC(c2cccc(Cl)c2)CN1C (configuration not stated),74
2,COC(=O)NC1=NC(c2ccccc2Cl)CN1C (configuration not stated),28
3,CC(C)OC(=O)NC1=NC(c2ccccc2F)CN1C (configuration not stated),23
4,COC(=O)NC1=NC(c2ccccc2Cl)CN1 (configuration not stated),50
5,COC(=O)NC1=NC(c2ccccc2)CN1C (configuration not stated),107

# Organism: Mus musculus
# Test: Compound was evaluated for maximal electroshock antagonism (MES) against mice; Inactive
# Type: functional, organism-based
# Details: not given
# Summary of the method: as §3
row,SMILES,ED50
1,COC(=O)NC1=NC(c2ccc([S+](C)[O-])cc2)CN1C (configuration not stated),inactive

# Tested on: Mus musculus
# Test: Compound was evaluated for maximal electroshock antagonism (MES) against mice; Inactive at 30 mg/kg
# Type: functional, organism-based
# Parameters: dose 30 mg/kg
# Details: not given
# Summary of the method: as §3
row,SMILES,ED50
1,CCOC(=O)NC1=NC(c2cccc(F)c2)CN1C (configuration not stated),inactive

# Tested on: Mus musculus
# Test: Compound was evaluated in vivo for reserpine hypothermia after oral administration in mouse. Minimum active dose was reported; rigidity was potentiated by compound.
# Type: functional, organism-based
# Details: not given
# Summary of the method: as §1
row,SMILES,P
1,COC(=O)NC1=NC(c2ccccc2)CN1C (configuration not stated),rigidity was potentiated by compound

# Organism: Mus musculus
# Test: Righting ability was determined in mice […] rapid rolling (aroused)
# Type: functional
# Details: not given
# Summary of the method: (§4)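 Male Simonsen (ICR) fBR mice, 18-24 g, groups of ten, dosed with aqueous compound. Righting ability checked before (unaroused) and after (aroused) rapid rolling in the hand; ED50 by Litchfield-Wilcoxon method.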
row,SMILES,Loss of righting reflex [mg/kg]
1,COC(=O)NC1=NC(c2ccccc2Cl)CN1C (configuration not stated),92
2,CC(C)OC(=O)NC1=NC(c2ccccc2F)CN1C (configuration not stated),55

# Organism: Mus musculus
# Test: Righting ability was determined in mice before rapid rolling (unaroused)
# Type: functional
# Details: not given
# Summary of the method: as §4
row,SMILES,Loss of righting reflex [mg/kg]
1,CCOC(=O)NC1=NC(c2cccc(Cl)c2)CN1C (configuration not stated),70
2,COC(=O)NC1=NC(c2ccccc2Cl)CN1C (configuration not stated),49
3,CC(C)OC(=O)NC1=NC(c2ccccc2F)CN1C (configuration not stated),11
4,COC(=O)NC1=NC(c2ccccc2Cl)CN1 (configuration not stated),200

# Organism: Mus musculus
# Test: Mouse behavior activity was determined; S-D=Stimulant-Depressant
# Type: functional, organism-based
# Details: not given
# Summary of the method: as §2
row,SMILES,Mouse behavior activity
1,COC(=O)NC1=NC(c2ccccc2)CN1C (configuration not stated),Stimulant-Depressant

# Organism: Mus musculus
# Test: Evaluated for antagonism of reserpine induced hypothermia
# Type: functional
# Details: not given
# Summary of the method: as §1
row,SMILES,HYPO [mg/kg]
1,COC(=O)NC1=NC(c2ccc(O)c(O)c2)CN1 (configuration not stated),>20

# Tested on: not listed separately
# Test: Lethal dose in mouse, in groups of ten
# Type: toxicity, organism-based
# Details: in vivo
row,SMILES,LD50 [mg/kg]
1,CCOC(=O)NC1=NC(c2cccc(Cl)c2)CN1C (configuration not stated),300
2,COC(=O)NC1=NC(c2ccccc2Cl)CN1C (configuration not stated),238
3,COC(=O)NC1=NC(c2ccc([S+](C)[O-])cc2)CN1C (configuration not stated),> 1000
4,CC(C)OC(=O)NC1=NC(c2ccccc2F)CN1C (configuration not stated),700
5,COC(=O)NC1=NC(c2ccccc2Cl)CN1 (configuration not stated),500
6,COC(=O)NC1=NC(c2ccccc2)CN1C (configuration not stated),200

# From ChEMBL document CHEMBL1122650, “Synthesis and central nervous system properties of 2-[(alkoxycarbonyl)amino]-4(5)-phenyl-2-imidazolines” (J Med Chem, 1984)
